Assay [1] has as its system Protein cereblon/Epidermal growth factor receptor (Homo sapiens), P00533+Q96SW2 [UNDEFINED MUTATION]. In words: Protac activity at CRBN/EGFR exon 19 deletion mutant in human PC9 cells assessed as induction of degradation of EGFR assessed as fold change in EGFR protein expression at 0.3 uM incubated for 12 hrs by Western blot analysis relative to control (reference value: 1). In kind it is cell-based. Conditions: PC-9. In short, it runs like this:
(§1)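 Time course in PC9 cells at a fixed 0.3 μM. Cells harvested at the indicated time points and EGFR protein quantified by western blot relative to control.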
In general terms: Immunoblotting shows a protein as a band on a membrane.

Assay [2] concerns HCC827. In words: Antiproliferative activity against human HCC827 cells harboring EGFRDel19 mutant by MTT assay. In kind it is functional, cell-based. In short, it runs like this: (§2)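 MTT proliferation read-out in human NSCLC lines: PC9 (EGFR Del19), HCC827 (EGFR Del E746-A750) and H1975 (EGFR L858R/T790M). IC50 values are in μM and reported as mean ± SD from n = 3.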
A general note: Tetrazolium assays rely on reduction of a dye to a coloured formazan, in cell work by metabolically active cells.

In assay [3] the test system is Protein cereblon/Epidermal growth factor receptor (Homo sapiens), P00533+Q96SW2 [UNDEFINED MUTATION]. The experiment in a line: Protac activity at CRBN/EGFR exon 19 deletion mutant in human PC9 cells assessed as induction of degradation of EGFR assessed as fold change in EGFR protein expression at 0.3 uM incubated for 24 hrs by Western blot analysis relative to control (reference value: 1). In kind it is cell-based. Conditions: PC-9. In short, it runs like this:
as §1

The subject of assay [4] is NCI-H1975. In words: Antiproliferative activity against human NCI-H1975 cells harboring EGFR L858R/T790M double mutant by MTT assay. In kind it is functional, cell-based. In short, it runs like this: as §2
The subject of assay [5] is Protein cereblon/Epidermal growth factor receptor (Homo sapiens), P00533+Q96SW2 [UNDEFINED MUTATION]. In words: Protac activity at CRBN/EGFR exon 19 deletion mutant in human PC9 cells assessed as induction of degradation of EGFR at 0.3 uM incubated for 6 hrs by Western blot analysis relative to control. In kind it is cell-based. Particulars: PC-9. The procedure, abridged: as §1

For assay [6] the test system is unchanged. The experiment in a line: Protac activity at CRBN/EGFR exon 19 deletion mutant in human PC9 cells assessed as induction of degradation of EGFR assessed as fold change in EGFR protein expression at 0.3 uM incubated for 3 hrs by Western blot analysis relative to control (reference value: 1). In kind it is cell-based. Particulars: PC-9. In short, it runs like this: as §1

The test system is the same in assay [7]. In words: Protac activity at CRBN/EGFR exon 19 deletion mutant in human PC9 cells assessed as increase in degradation of EGFR at 10 uM incubated for 24 hrs by Western blot analysis. In kind it is cell-based. Particulars: PC-9. In short, it runs like this: (§3)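 PC9 (EGFR Del19) and H1975 (EGFR L858R/T790M) cells exposed to 10 μM compound for 24 h. Cell lysates analysed for EGFR protein by western blot.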

The test system of assay [8] is PC-9. The experiment in a line: Antiproliferative activity against human PC9 cells harboring EGFRDel19 mutant by MTT assay. In kind it is functional, cell-based. In short, it runs like this:
as §2

Assay [9] relates to Protein cereblon/Epidermal growth factor receptor (Homo sapiens), P00533+Q96SW2 [L858R,T790M]. In words: Protac activity at CRBN/EGFR L858R/T790M mutant in human H1975 cells assessed as induction of degradation of EGFR at 10 uM incubated for 24 hrs by Western blot analysis. In kind it is cell-based. In short, it runs like this: as §3
For assay [10], the system named is Protein cereblon/Epidermal growth factor receptor (Homo sapiens), P00533+Q96SW2 [UNDEFINED MUTATION]. In words: Protac activity at CRBN/EGFR exon 19 deletion mutant in human PC9 cells assessed as induction of degradation of EGFR assessed as fold change in EGFR protein expression at 0.3 uM incubated for 1 hr by Western blot analysis relative to control (reference value: 1). In kind it is cell-based. Particulars: PC-9. The procedure, abridged: as §1

Assay [11] shares this test system. In words: Protac activity at CRBN/EGFR exon 19 deletion mutant in human PC9 cells assessed as induction of degradation of EGFR at 0.3 uM pretreated with proteasome inhibitor, MG-132 for 2 hrs followed by incubation with compound for 6 hrs by Western blot analysis. In kind it is cell-based. Conditions: PC-9. The procedure, abridged:
(§4)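 PC9 cells pretreated for 2 h with proteasome inhibitor MG-132 (10 μM) or lenalidomide (10 μM), then given 0.3 μM PROTAC for 6 h. EGFR levels read by western blot.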

For assay [12] the test system is unchanged. The experiment in a line: Protac activity at CRBN/EGFR exon 19 deletion mutant in human PC9 cells assessed as induction of degradation of EGFR at 0.3 uM pretreated with proteasome inhibitor, lenalidomide for 2 hrs followed by incubation with compound for 6 hrs by Western blot analysis. In kind it is cell-based. Particulars: PC-9. The procedure, abridged:
as §4

Assay [13] has the same test system. In words: Protac activity at CRBN/EGFR exon 19 deletion mutant in human PC9 cells assessed as induction of degradation of EGFR at 0.3 uM incubated for 24 hrs by DAPI-staining based immunofluorescence microscopy. In kind it is cell-based. Particulars: PC-9.
Assay [14] shares this test system. In words: Protac activity at CRBN/EGFR exon 19 deletion mutant in human PC9 cells assessed as induction of degradation of EGFR by measuring fold change in EGFR protein expression at 3 uM incubated for 6 hrs by Western blot analysis relative to control (reference value: 1). Conditions: PC-9. In kind it is cell-based. In short, it runs like this:
(§5)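 PC9 cells (EGFR Del19) exposed for 6 h to six concentrations from 0.1 μM to 10 μM. EGFR protein measured by western blot relative to untreated control. DC50 and Dmax derived from the concentration-response.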

For assay [15] the test system is unchanged. The experiment in a line: Protac activity at CRBN/EGFR exon 19 deletion mutant in human PC9 cells assessed as induction of degradation of EGFR by measuring fold change in EGFR protein expression at 10 uM incubated for 6 hrs by Western blot analysis relative to control (reference value: 1). Particulars: PC-9. In kind it is cell-based. The procedure, abridged: as §5

Assay [16] relates to PC-9. The experiment in a line: Induction of cell cycle arrest in human PC9 cells harboring EGFRDel19 mutant assessed as accumulation in G0/G1 phase at 0.5 uM incubated for 24 hrs by confocal microscopy. In kind it is functional, cell-based. The procedure, abridged: (§6)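 PC9 cells were exposed to 0.5 μM test agent for 24 h. Cell cycle distribution and apoptosis were then read on an ImageXpress Micro Confocal/Widefield high-content imaging system.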

Assay [17] concerns Protein cereblon/Epidermal growth factor receptor (Homo sapiens), P00533+Q96SW2 [UNDEFINED MUTATION]. The experiment in a line: Protac activity at CRBN/EGFR exon 19 deletion mutant in human PC9 cells assessed as induction of degradation of EGFR by measuring fold change in EGFR protein expression at 0.3 uM incubated for 6 hrs by Western blot analysis relative to control (reference value: 1). In kind it is cell-based. Conditions: PC-9. The procedure, abridged: as §5

Assay [18] relates to PC-9. The experiment in a line: Induction of apoptosis in human PC9 cells harboring EGFRDel19 mutant at 0.5 uM incubated for 24 hrs by confocal microscopy relative to control. In kind it is functional. The procedure, abridged:
as §6

Assay [19] relates to Protein cereblon/Epidermal growth factor receptor (Homo sapiens), P00533+Q96SW2 [UNDEFINED MUTATION]. In words: Protac activity at CRBN/EGFR exon 19 deletion mutant in human PC9 cells assessed as induction of degradation of EGFR assessed as fold change in EGFR protein expression at 0.3 uM incubated for 48 hrs by Western blot analysis relative to control (reference value: 1). In kind it is cell-based. Conditions: PC-9. In short, it runs like this:
as §1

Assay [20] shares this test system. In words: Protac activity at CRBN/EGFR exon 19 deletion mutant in human PC9 cells assessed as induction of degradation of EGFR by measuring fold change in EGFR protein expression at 1 uM incubated for 6 hrs by Western blot analysis relative to control (reference value: 1). In kind it is cell-based. Particulars: PC-9. The procedure, abridged: as §5
The test system is the same in assay [21]. In words: Protac activity at CRBN/EGFR exon 19 deletion mutant in human PC9 cells assessed as induction of degradation of EGFR by measuring fold change in EGFR protein expression at 0.1 uM incubated for 6 hrs by Western blot analysis relative to control (reference value: 1). Particulars: PC-9. In kind it is cell-based. The procedure, abridged:
as §5

The target of assay [22] is Protein cereblon/Epidermal growth factor receptor (Homo sapiens, UniProt P00533+Q96SW2). The experiment in a line: (§7) Protac activity at CRBN/EGFR exon 19 deletion mutant in human PC9 cells assessed as induction of degradation of EGFR incubated for 6 hrs by Western blot analysis. In kind it is cell-based. Particulars: pc-9. In short, it runs like this: as §5
The subject of assay [23] is Protein cereblon/Epidermal growth factor receptor (Homo sapiens), P00533+Q96SW2 [UNDEFINED MUTATION]. Described as §7. Particulars: PC-9. In kind it is cell-based. In short, it runs like this: as §5

Molecules are shown by their SMILES. Calls of active or inactive are those of the source. No cut-off for these calls is given here.

The IC50 is the concentration at which inhibition is half-maximal. A lower IC50 goes with inhibition by little substance. For orientation: DC50 means the concentration giving 50% degradation. For `C=CC(=O)Nc1cc(Nc2nccc(-c3cn(C)c4ccccc34)n2)c(OC)cc1N(C)CCN(C)CCOCCOCCOCCOCC(=O)Nc1cccc2c1CN(C1CCC(=O)NC1=O)C2=O` (stereo not drawn), the fold change (FC) amounted to 1.39 in [1]; 0.52 in assay [3]; 1.01 in assay [6]; 0.96 in assay [10]; 0.49 in assay [14]; 0.39 in assay [15]. Further, the fold change (FC) in assay [17] is 0.32 to 0.44; in [19], 0.57; in assay [20] it was 0.82; in [21], 0.61. Further, the half-maximal inhibitory concentration (IC50) is 1340 nM in assay [2], 657 nM in [4] and 413 nM in assay [8]. Also, the Emax in [5] is 56 to 68%. Further, the result in assay [7], in assay [9], in [13] and in [16] was Active. Moreover, the result in [11] and in [12] was inactive. Besides, the Activity in [18] was 38.6%; in assay [23], “Dose-dependent effect”. Besides, in assay [22], the DC50 was found to be 161 nM.
Consider `C=CC(=O)Nc1cc(Nc2nccc(-c3cn(C)c4ccccc34)n2)c(OC)cc1N(C)CCN(C)CCOCCOCC(=O)Nc1cccc2c1CN(C1CCC(=O)NC1=O)C2=O` (stereo not drawn), for which the values for the IC50 in assay [2], in [4] and in [8] were 1870 nM, 1390 nM and 1420 nM, respectively. Also, the outcome in assay [7] and in assay [9] was Active.
As to `C=CC(=O)Nc1cc(Nc2nccc(-c3cn(C)c4ccccc34)n2)c(OC)cc1N(C)CCN(C)CCOCCOCCOCC(=O)Nc1cccc2c1CN(C1CCC(=O)NC1=O)C2=O` (stereo not drawn), the IC50 in assay [2] worked out at 1610 nM; in assay [4] it was 1700 nM; in assay [8], 1120 nM. Moreover, the result in assay [7] and in assay [9] was Active.
